High-throughput results as filed in PubChem BioAssay.
Hits are enriched below; roughly 4.1% of the tested compounds scored in any of these assays.
KCNQ1 inh = blocks the human KCNQ1 potassium channel | actives 1.3% (n = 310,000) | B-score at 10 µM | CHO-K1 KCNQ1, FluxOR thallium flux fluorescence; active compounds read high;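 active = compounds whose thallium flux B-score, printed positive for inhibition, exceeds three library SD while starting fluorescence stays within three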;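 also: channel opened by potassium depolarization with thallium stimulus after 20 min compound exposure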
KCNK9 block = inhibitors of human KCNK9 two-pore domain potassium channel; actives 1.2% (n = 310,000); Q9NPC2; HEK293 KCNK9, FluxOR thallium flux fluorescence; active compounds read low; AID 488922; B-score at 10 µM;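 active = ratio B-score over 3 SD below the library mean, with starting fluorescence within 5 SD of its mean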;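 also: negative B-score means less thallium flux so channel inhibition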
Target sequence (Q9NPC2 whole entry, looked up, the tested form may be a part): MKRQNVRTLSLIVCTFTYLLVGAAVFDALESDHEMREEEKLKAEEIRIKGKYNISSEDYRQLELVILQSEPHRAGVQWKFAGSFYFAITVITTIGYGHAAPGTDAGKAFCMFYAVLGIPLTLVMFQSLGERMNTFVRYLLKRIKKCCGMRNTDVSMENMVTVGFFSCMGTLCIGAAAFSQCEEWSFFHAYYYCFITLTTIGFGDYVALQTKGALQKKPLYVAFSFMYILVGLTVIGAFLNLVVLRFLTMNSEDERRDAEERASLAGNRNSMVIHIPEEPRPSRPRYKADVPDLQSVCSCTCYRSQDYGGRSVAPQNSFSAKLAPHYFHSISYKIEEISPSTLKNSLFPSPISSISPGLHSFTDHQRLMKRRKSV
hERG protect = compounds protecting human hERG from proarrhythmic drug block. CHO-hERG, FluxOR thallium flux, dofetilide IC70 present. activation (rescue from dofetilide block), less the hit threshold, % at 10 µM. actives 0.51% (n = 310,000). AID 1511;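 active = activation above the mean of controls blocked by dofetilide plus 5 SD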;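 also: thallium influx through hERG after potassium depolarization seen as dye fluorescence rise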
KCNQ1 act = potentiates or activates the human KCNQ1 potassium channel | AID 2648 | B-score at 10 µM | CHO-K1 KCNQ1, thallium flux FluxOR fluorescence; active compounds read high | P51787 | actives 0.35% (n = 310,000);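 active = fluorescence ratio B-score, a plate-corrected score, at least three library SD, with initial intensity B-score within 5 SD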
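System: Stable KCNQ1 CHO-K1 line | Incubation: 90 min dye loading and 20 min compound exposure, both at room temperature | Measure: Ratio B score | Medium: Assay buffer for compound exposure, DMSO matched across wells | Compound dosing: Single-concentration screen | Probe or stimulus: K+/Tl+ depolarizing stimulus | Measured by: Kinetic FluxOR fluorescence, 10 s baseline plus 110 s post-stimulus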
KCNK3 inh = human KCNK3 channel inhibition, primary screen; O14649; CHO-KCNK3 thallium flux, FluxOR fluorescence; active compounds read low; B-score at 10 µM; actives 0.84% (n = 340,000); AID 602410;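 active = B-score under library mean minus 4 SD, starting fluorescence ratio at most library mean plus 5 SD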;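 also: more negative B-score means stronger inhibition of thallium flux through KCNK3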
Target sequence (O14649 whole entry, looked up): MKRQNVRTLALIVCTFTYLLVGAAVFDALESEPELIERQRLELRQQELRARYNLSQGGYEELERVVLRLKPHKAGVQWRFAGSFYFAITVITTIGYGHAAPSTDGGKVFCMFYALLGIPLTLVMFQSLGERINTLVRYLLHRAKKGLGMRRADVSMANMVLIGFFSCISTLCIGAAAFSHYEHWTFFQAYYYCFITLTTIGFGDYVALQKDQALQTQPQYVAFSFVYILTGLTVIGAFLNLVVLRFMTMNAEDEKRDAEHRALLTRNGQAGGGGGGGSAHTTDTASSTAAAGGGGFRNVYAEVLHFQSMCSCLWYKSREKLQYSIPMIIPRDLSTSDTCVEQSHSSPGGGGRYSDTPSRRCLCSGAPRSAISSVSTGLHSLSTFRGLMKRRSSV
KCC2 mod = modulates chloride dependent transport by human KCC2; KCC2 cells, thallium flux FluoZin-2 fluorescence; B-score of Tl+ flux slope (higher = more flux/activation; lower = inhibition) at 10 µM; actives 2.2% (n = 190,000); AID 1456;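 active = thallium flux slope and its plate-corrected score both differing from the plate sample mean at a set confidence after two filtering rounds, in either direction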;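 also: slope of fluorescence scaled to starting intensity during 10 to 20 s after thallium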
KCNQ1 block val = confirmation of human KCNQ1 potassium channel inhibitors. inhibition, % at 10 µM. shares compounds with KCNQ1 inh. KCNQ1 cell line, FluxOR thallium flux fluorescence. actives 93% (n = 1,600);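 active = primary screen active, with duplicate mean exceeding buffer control mean plus 3 SD of buffer wells, cut at about 28% in these data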
CHO KCNQ1 ctr = KCNQ1 inhibitor counter-screen hit in parental CHO cells; shares compounds with KCNQ1 inh; actives 21% (n = 1,600); fluorescence ratio (Tl flux) at 10 µM; parental CHO-K1, FluxOR thallium flux fluorescence ratio; active compounds read low; zero means no signal rise above baseline; AID 588366;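 active = mean of duplicate thallium-flux fluorescence ratios in parental host cells more than 5 SD below the buffer control mean, cut at about 0.38 in these data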;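 also: ratio is peak minus minimum fluorescence divided by baseline fluorescence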
KCNQ1 APC inh = confirmation of human KCNQ1 potassium channel inhibitors by electrophysiology; shares compounds with KCNQ1 inh; KCNQ1-CHO cells, automated patch clamp current; calls only at 10 µM; actives 20% (n = 490); AID 624120;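 active = KCNQ1 current drop exceeding 3 SD of negative control wells, seen in both duplicate runs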;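 also: steady state current during a 2 s step from -80 to +40 mV; negative values mean current inhibition and positive values mean potentiation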
KCNQ2 spec = selectivity of KCNQ1 inhibitors: inhibition of rat KCNQ2 channel | inhibition, % at 10 µM | KCNQ2 cells, FluxOR thallium flux fluorescence | actives 71% (n = 1,600) | shares compounds with KCNQ1 inh;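 active = mean percent inhibition of the KCNQ2 thallium signal more than 5 SD above the buffer-only control wells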;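 also: KCNQ2 expressed in CHO cells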
KCNQ1 KCNE1 spec = selectivity of KCNQ1 inhibitors: inhibition of human KCNQ1/KCNE1 channel. KCNQ1/KCNE1 cells, FluxOR thallium flux fluorescence. AID 652147. inhibition, % at 10 µM. actives 77% (n = 1,600). shares compounds with KCNQ1 inh;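 active = mean percent inhibition of duplicate wells above the buffer-only control mean plus 3 SD of those controls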
Of the large screens only hits and unclear results are named; the others gave an inactive call (follow-up assays come after a bar, where shown).

CCCOC(=O)C(C)n1cnc2scc(-c3ccc(C)cc3)c2c1=O (stereo not drawn)	KCNQ1 inh 9 (no result: KCC2 mod) | KCNQ1 block val 93 | CHO KCNQ1 ctr inactive | KCNQ1 APC inh active | KCNQ2 spec 70% | KCNQ1 KCNE1 spec 116%
CC1CN(S(=O)(=O)c2cccc(C(=O)Nc3ccccc3N3CCCCC3)c2)CC(C)O1 (stereo not drawn)	KCNQ1 inh 7 (no result: KCC2 mod) | KCNQ1 block val 76 | CHO KCNQ1 ctr inactive | KCNQ2 spec 114% | KCNQ1 KCNE1 spec 88%
Cc1cccc(C)c1OC(=O)C(c1ccccc1)c1ccccc1	KCNQ1 inh 7 | KCNQ1 block val 96 | CHO KCNQ1 ctr inactive | KCNQ1 APC inh inactive | KCNQ2 spec 89% | KCNQ1 KCNE1 spec 148%
O=C(NC1CCCC1)c1cc(-c2cccc(Cl)c2)on1	none (no result: KCC2 mod)
CC(=O)Nc1cccc(-c2csc(Nc3cc(C)ccn3)n2)c1	KCNQ1 inh 6 (no result: KCC2 mod) | KCNQ1 block val 70 | CHO KCNQ1 ctr inactive | KCNQ2 spec 90% | KCNQ1 KCNE1 spec 38%
Cc1ccc(C(=O)N2CCN(S(=O)(=O)N3CCCCC3)CC2)cc1	none (no result: KCC2 mod)
O=c1c2ccccc2n(Cc2cccc(F)c2)c(=O)n1C1CCCC1	KCNQ1 inh 9, KCNK9 block -7.7, KCNK3 inh -12 (no result: KCC2 mod) | KCNQ1 block val 95 | CHO KCNQ1 ctr inactive | KCNQ1 APC inh inactive | KCNQ2 spec 92% | KCNQ1 KCNE1 spec 84%
Cc1c(N)ccc(-n2nc3ccccc3n2)c1C	none (no result: KCC2 mod)
Cc1cc(S(=O)(=O)Nc2ccc(C(=O)NCc3cccnc3)cc2)ccc1F	none (no result: KCC2 mod)
Cc1nn(-c2ccccc2)c2c1CC(=O)Nc1ccccc1-2	none (no result: KCNQ1 inh, KCNK9 block, hERG protect, KCNQ1 act, KCC2 mod)
CC(=O)Nc1sc(/C(C#N)=C/c2ccc(Cl)c(Cl)c2)nc1-c1ccc(C)cc1	KCNQ1 inh 16 | KCNQ1 block val active | CHO KCNQ1 ctr 0.23 | KCNQ2 spec inactive | KCNQ1 KCNE1 spec inactive
O=C(Nc1ccc(F)cc1)C(NC1CCCCC1)c1ccccc1 (stereo not drawn)	KCNQ1 inh 7 | KCNQ1 block val 76 | CHO KCNQ1 ctr inactive | KCNQ2 spec 65% | KCNQ1 KCNE1 spec 105%
COC(=O)c1ccc(C(C(=O)NC2CCCCC2)N(Cc2ccccc2)C(=O)Cc2cccs2)cc1 (stereo not drawn)	none
CC(C)c1noc2ncc(C(=O)c3cc(Cl)cc(Cl)c3O)cc12	KCNQ1 inh 6 (no result: KCC2 mod) | KCNQ1 block val 52 | CHO KCNQ1 ctr inactive | KCNQ2 spec inactive | KCNQ1 KCNE1 spec inactive
Cn1c(=O)[nH]c(=O)c2c1nc(SCC(O)CCl)n2Cc1ccccc1 (stereo not drawn)	none (no result: KCC2 mod)
CC(C)(CCl)C(=O)Nc1ccc(C(F)(F)F)cc1	KCNQ1 inh 6 | KCNQ1 block val 56 | CHO KCNQ1 ctr inactive | KCNQ2 spec 66% | KCNQ1 KCNE1 spec 68%
COc1cccc(N2CCc3c(C)nc4ccc(Cl)cc4c32)c1	KCNQ1 inh 6 (no result: KCC2 mod) | KCNQ1 block val 102 | CHO KCNQ1 ctr inactive | KCNQ1 APC inh active | KCNQ2 spec 98% | KCNQ1 KCNE1 spec 77%
O=C1COc2ccc(C(=O)NCc3ccc4c(c3)OCO4)cc2N1	KCNQ1 inh 7 | KCNQ1 block val 104 | CHO KCNQ1 ctr inactive | KCNQ1 APC inh active | KCNQ2 spec 86% | KCNQ1 KCNE1 spec 112%
CC[n+]1c(/C=C2\Sc3ccccc3N2C)ccc2cccc(C)c21	KCNQ1 inh 22 | KCNQ1 block val active | CHO KCNQ1 ctr 0.05 | KCNQ2 spec inactive | KCNQ1 KCNE1 spec inactive
O=C(NCC1CC1)C1(C(F)(F)F)C/C(=C\Cc2ccccc2)CCCO1 (stereo not drawn)	none (no result: KCC2 mod)
CSc1ccc(OC2CCCCC2NS(=O)(=O)c2ccc(Cl)cc2)cc1 (stereo not drawn)	KCNQ1 inh 6 | KCNQ1 block val 120 | CHO KCNQ1 ctr inactive | KCNQ1 APC inh inactive | KCNQ2 spec 115% | KCNQ1 KCNE1 spec 142%
O=C(CN1C(=O)NC2(CCCC2)C1=O)NCCc1ccccc1	none (no result: KCNQ1 inh, KCNK9 block, hERG protect, KCNQ1 act, KCC2 mod)
C/C(=N\NC(=O)Cc1ccccc1)c1cccs1	none
COC(=O)c1sc(S(=O)(=O)Nc2c(C)nn(C)c2C)c(C(=O)OC)c1C	none (no result: KCNQ1 inh, KCNK9 block, hERG protect, KCNQ1 act, KCC2 mod)
O=C(NCc1ccccc1CN1CCCC1)c1cc2cc(Cl)ccc2o1	none (no result: KCNQ1 inh, KCNK9 block, hERG protect, KCNQ1 act, KCC2 mod)
C[C@H](C[C@H](O)[C@H]1OC1(C)C)C1=C2C[C@H](O)C3[C@@]4(C)CCC(=O)C(C)(C)C4CC[C@]3(C)[C@@]2(C)CC1 (stereo partly drawn)	none (no result: KCNQ1 inh, KCNK9 block, hERG protect, KCNQ1 act, KCC2 mod)
Nc1c2c(nn1-c1ccc(F)cc1)CSC2	none (no result: KCC2 mod)
C[C@H]1CN[C@H](CCO)/C1=C\c1ccccc1	none (no result: KCNQ1 inh, KCNK9 block, hERG protect, KCNQ1 act, KCC2 mod)
CN1CCN(S(=O)(=O)c2ccc(NC(=O)Nc3cccc(Cl)c3)cc2)CC1	KCNQ1 inh 11 | KCNQ1 block val 62 | CHO KCNQ1 ctr inactive | KCNQ2 spec 65% | KCNQ1 KCNE1 spec inactive
COC(=O)c1cccc(NC(=O)Nc2ccc(Cl)cc2)c1	KCNQ1 inh 7 | KCNQ1 block val 44 | CHO KCNQ1 ctr inactive | KCNQ2 spec inactive | KCNQ1 KCNE1 spec inactive
C=C1[C@H]2O[C@H]2[C@@H](OC(C)=O)[C@@]2(C)[C@@H](OC(C)=O)C[C@@H](OC(C)=O)[C@@](C)(O)[C@@H]2[C@@H](OC(C)=O)[C@@]2(O)[C@@H](C)C(=O)O[C@H]2[C@H]1Cl	none (no result: KCNQ1 inh, KCNK9 block, hERG protect, KCNQ1 act, KCC2 mod)
CCC(O)C1CCN(C(=O)c2cc(COc3ccc4ncccc4c3)on2)CC1 (stereo not drawn)	KCNQ1 inh 8 | KCNQ1 block val 58 | CHO KCNQ1 ctr inactive | KCNQ2 spec 100% | KCNQ1 KCNE1 spec inactive
Cc1ccc2c(C(=O)N3CCN(c4ccccc4)CC3)cc(-c3cccnc3)nc2c1C	KCNQ1 inh 8 | KCNQ1 block val 92 | CHO KCNQ1 ctr inactive | KCNQ1 APC inh inactive | KCNQ2 spec inactive | KCNQ1 KCNE1 spec 192%
COc1ccc(C(=O)C2CCCN(Cc3c(F)ccc(F)c3F)C2)c(OC)c1 (stereo not drawn)	none (no result: KCC2 mod)
COc1cccc2c1C(=O)c1c(O)c3c(c(O)c1C2=O)C[C@@](O)(C(C)=O)C[C@@H]3O[C@H]1C[C@H](N)[C@H](O)[C@H](C)O1	none (no result: KCNQ1 inh, KCNK9 block, hERG protect, KCNQ1 act)
COCc1nnc(NC(=O)c2ccc(S(=O)(=O)N3CCCc4ccccc43)cc2)o1	none
COc1ccccc1C(=O)NCc1ccccc1	none
COC(=O)c1cc(NC(=S)Nc2cc(Cl)cc(Cl)c2)cc(C(=O)OC)c1	KCNQ1 inh 8 | KCNQ1 block val 66 | CHO KCNQ1 ctr inactive | KCNQ2 spec 59% | KCNQ1 KCNE1 spec inactive
